Values belong to the molecule of their own block, whether it stands above or below them.
Assays:
[1] = tested on: RAS-deficient MEFs reconstituted with KRAS^Q61R; experiment: Immunoblot/immunoprecipitation analysis of cell signaling in KRAS^Q61R MEFs; type: cell-based, mouse
Summary of the method: (§1)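 RAS-deficient MEFs reconstituted with KRAS^Q61R or BRAF^V600E were grown in DMEM with 10% FBS at 37°C, 5% CO₂. Cells were plated at about 70% confluency and treated 48 h later for 1 h. They were lysed in NP-40 buffer (pH 8.0) for 15 min at 4°C, equalised by Bradford, and immunoblotted for pERK and total ERK. Blots are representative of ≥2 independent experiments.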

[2] = tested on: RAS-deficient MEFs reconstituted with BRAF^V600E; experiment: Immunoblot analysis of cell signaling in BRAF^V600E MEFs; type: cell-based, mouse; conditions: 1 hour treatment
Summary of the method: as §1

[3] = tested on: MCF10A cells stably expressing Halo-KRAS^G12V; experiment: Immunoblot analysis of cell signaling in KRAS^G12V-MCF10A cells; type: cell-based; conditions: 1 hour treatment
[4] = target: KRAS^Q61R/CRAF^WT interaction (Homo sapiens, UniProt P01116+P04049, Q61R); experiment: NanoBRET assay of Halo-KRAS^Q61R/Nano-CRAF^WT binding in live 293FT cells; type: cell-based
CRAF-RBD = CRAF-RBD (Homo sapiens, UniProt P04049); experiment: SPR binding to captured avi-CRAF-RBD; conditions: 100–1.56 μmol/L
Summary of the method: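 Avi-tagged CRAF-RBD (aa 52–131) was captured on a Neutravidin-coupled CM5 chip in a Biacore S200. A 2-fold series from 100 to 1.56 µmol/L was injected over 1,785 RU, and single 100 µmol/L doses over 3,000 RU. Reference-cell and buffer responses were subtracted, and DMSO mismatches were corrected with a standard curve.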

KRAS^G12D = KRAS^G12D (Homo sapiens, UniProt P01116, G12D); experiment: SPR binding to captured avi-KRAS^G12D-GppNHp; conditions: GppNHp-loaded KRAS^G12D; 100–1.56 μmol/L
Summary of the method: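 Avi-KRAS^G12D (aa 2–188) loaded with GppNHp was captured on a Neutravidin-coupled CM5 chip in a Biacore S200. Compounds were injected as a 2-fold series from 100 to 1.56 µmol/L over 2,300 RU, or singly at 100 µmol/L over 3,800 RU. Buffer was HEPES pH 7.5 with NaCl, Tween 20, MgCl₂ and 2.5% DMSO. Reference-cell and buffer responses were subtracted, with DMSO-mismatch correction.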

KRAS^G12V or CRAF-RBD = experiment: SPR analysis, result summarised over both targets; type: binding; conditions: single dose 100 μmol/L or dose-response 100–1.56 μmol/L

Molecule: COc1cc(/C=C(\C#N)C(N)=O)cc(CSc2nc3ccccc3s2)c1O [AG825]
- BRAF/CRAF dimer formation (CRAF immunoprecipitation probed for BRAF) ([1]; 10 μmol/L for 1 hour): increase the detection of heterodimerized CRAF/BRAF complexes
- pERK levels (ERK activation) ([1]; 1 hour treatment, immunoblot): increased RAS-dependent ERK activation
- pERK levels (ERK activation) [2]: pERK levels were reduced
- pERK levels (ERK activation) [3]: increased RAS-dependent ERK activation

- IC50 [4]: 5 µM
Molecule: C[C@@H]1O[C@@H](O[C@H]2[C@H](O[C@H]3CO[C@@H](O[C@H]4CC[C@]5(C)[C@H]6CC[C@]78OC[C@@]9(CC[C@](C)(C=O)C[C@H]97)[C@H](O)C[C@@]8(C)[C@]6(C)CC[C@H]5C4(C)C)[C@H](O[C@@H]4O[C@H](CO)[C@@H](O)[C@H](O)[C@H]4O)[C@H]3O)O[C@H](CO)[C@@H](O)[C@@H]2O)[C@H](O)[C@H](O)[C@H]1O [Ardisiacrispin B]

- SPR binding to CRAF-RBD (CRAF-RBD): non-selective and non-saturable binding
- SPR binding to KRAS^G12D (KRAS^G12D): non-selective and non-saturable binding
- IC50 [4]: 3.6 µM
Molecule: Clc1ccc(C(c2ccc(Cl)cc2)n2cc[n+](CC(OCc3ccc(Cl)cc3Cl)c3ccc(Cl)cc3Cl)c2)cc1 (centres unmarked) [Calmidazolium chloride]

- IC50 [4]: 5.4 µM
Molecule: CCOc1nc2cccc(C(=O)OC(C)OC(=O)OC3CCCCC3)c2n1Cc1ccc(-c2ccccc2-c2nnn[nH]2)cc1 (centres unmarked) [Candesartan cilexetil]

Molecule: CN1C(=O)[C@]2(Cc3cn([C@]45C[C@@]67SS[C@@](CO)(C(=O)N6[C@H]4Nc4ccccc45)N(C)C7=O)c4ccccc34)SS[C@@]1(CO)C(=O)N2C [Chetomin]
- IC50 [4]: 2.9 µM

Molecule: CC(C)=CCC[C@]1(C)C=Cc2c(O)c3c(c(CC=C(C)C)c2O1)O[C@]12C(=C[C@@H]4C[C@H]1C(C)(C)O[C@@]2(C/C=C(/C)C(=O)O)C4=O)C3=O [Gambogic acid]
- IC50 [4]: 1.7 µM

Molecule: CN1C(=O)[C@]23CC4=CC=C[C@H](O)[C@H]4N2C(=O)[C@@]1(CO)SS3 [Gliotoxin]
- pERK levels (ERK activation) ([1]; 1 hour treatment, immunoblot): inhibit RAS-dependent ERK activation
- pERK levels (ERK activation) [3]: inhibit RAS-dependent ERK activation
- IC50 [4]: 2.8 µM

Molecule: Cc1cc2c(C(C)C)c(O)c(O)c(C=O)c2c(O)c1-c1c(C)cc2c(C(C)C)c(O)c(O)c(C=O)c2c1O [Gossypol]
- IC50 [4]: 5.2 µM

Molecule: CC(C)(C)CC(C)(C)NCC(O)COc1ccc(C(C)(C)c2ccc(OCC(O)CNC(C)(C)CC(C)(C)C)cc2)cc1.Cl (centres unmarked) [NSC145366]
- pERK levels (ERK activation) ([1]; 1 hour treatment, immunoblot): inhibited ERK activation
- pERK levels (ERK activation) [2]: suppressed pERK levels
- pERK levels (ERK activation) [3]: inhibited ERK activation

Molecule: CC(C)=C[C@H]1C[C@H](C)[C@]2(CC[C@]3(C)C[C@H]4[C@H](C(=O)C[C@@]4(C)O)/C(C=O)=C\C[C@H]32)O1 [Ophiobolin A]
- pERK levels (ERK activation) ([1]; 1 hour treatment, immunoblot): reduced pERK levels in a dose-dependent manner
- phosphorylation of endogenous CRAF on S338 (pS338-CRAF) ([1]; 1 hour treatment, immunoblot): reduced the phosphorylation of CRAF on S338
- SPR binding to KRAS or the CRAF-RBD (KRAS^G12V or CRAF-RBD): inability to detect binding
- pERK levels (ERK activation) [3]: dose-dependent decrease
- pMEK levels (phosphorylation and activation of MEK) [3]: dose-dependent decrease
- phosphorylation of endogenous CRAF on S338 (pS338-CRAF) [3]: reduced the phosphorylation of CRAF on S338
- IC50 [4]: 1.08 µM

- increase of the Halo-KRAS^Q61R/Nano-CRAF^WT interaction (BRET signal) ([4]; 0.5 and 1 μmol/L for 4 hours, normalized BRET signal): approximately 35%
Molecule: CN(C)CCOc1ccc(-c2nc(-c3ccncc3)c(-c3ccc4c(c3)CC/C4=N\O)[nH]2)cc1 [SB590885]

- IC50 [4]: 6 µM
Molecule: CC(C)(C)c1ccc(C(O)CCCN2CCC(C(O)(c3ccccc3)c3ccccc3)CC2)cc1 (centres unmarked) [Terfenadine]

Molecule: C/C=C(/C)C(=O)O[C@H]1C(C)=C2[C@H]([C@@H]1OC(=O)CCCCCCC)[C@@](C)(OC(C)=O)C[C@H](OC(=O)CCC)[C@@]1(O)[C@H]2OC(=O)[C@@]1(C)O [Thapsigargin]
- IC50 [4]: 14 µM

- IC50 [4]: 14.3 µM
Molecule: CN1CCN(CCCN2c3ccccc3Sc3ccc(C(F)(F)F)cc32)CC1 [Trifluoperazine]

Molecule: COc1cc(CCN)c2c(c1OC)SSSSS2 [Varacin]
- IC50 [4]: 9.5 µM

Molecule: Swinhopeptolide
- SPR binding to CRAF-RBD (CRAF-RBD): slow on/off rates and possible non-specific binding
- SPR binding to KRAS^G12D (KRAS^G12D): slow on/off rates and possible non-specific binding
